Data on 18 compounds can be found in ChEMBL document CHEMBL3286094, “Synthesis and biological evaluation of novel bisbenzimidazoles as Escherichia coli topoisomerase IA inhibitors and potential antibacterial agents” (J Med Chem, 2014).

Test [1] concerns Escherichia coli. Description: Antibacterial activity against Escherichia coli ATCC 25922 assessed as growth inhibition after 18 to 24 hrs by broth microdilution method. It counts as functional. A general note: Broth dilution looks for growth in wells or tubes with falling amounts of substance.
Test [2] concerns Escherichia coli. Description: Antibacterial activity against Escherichia coli DH5[alpha] assessed as growth inhibition after 18 to 24 hrs by broth microdilution method. It counts as functional.
Test [3] in a line: Inhibition of Escherichia coli DNA topoisomerase-1A using supercoiled pHOT1 plasmid DNA as substrate assessed as inhibition of DNA relaxation after 30 mins by agarose gel electrophoresis. A digest of the protocol:
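Supercoiled plasmid DNA incubated with E. coli Topo IA in the presence of compound at […]. Relaxation products were resolved by electrophoresis on 1% agarose gel.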

The subject of test [4] is Escherichia coli. In words: Bactericidal activity against Escherichia coli DH5[alpha] by agar plating method. It counts as functional.
For test [5], the system named is Escherichia coli. In words: Bactericidal activity against Escherichia coli ATCC 25922 by agar plating method. It counts as functional.

In brackets after ≈: the same amount, converted by molar mass.

For the compound `CCCN1CCN(c2ccc3nc(-c4ccc5nc(-c6ccc(O)cc6)[nH]c5c4)[nH]c3c2)CC1`, the MIC50 in test [1] and in test [2] was greater than 128 µg/mL each time. For the same compound, the IC50 (usually the concentration needed to halve the response being measured) in test [3] came out at 20.8 µM.

Turning to `Oc1ccc(-c2nc3ccc(-c4nc5ccc(N6CCN(c7ccncc7)CC6)cc5[nH]4)cc3[nH]2)cc1`, the MIC50 in test [1] and in test [2] was greater than 128 µg/mL in each case. For the same compound, the IC50 in test [3] is greater than 50 µM.

For the compound `CCN1CCN(c2ccc3nc(-c4ccc5nc(-c6ccc(O)cc6)[nH]c5c4)[nH]c3c2)CC1`, in test [1], the MIC50 (as a rule, an inhibitory concentration at the 50% level, which refers to growth in some studies and to a panel of isolates in others) was greater than 128 µg/mL. Further, in test [2], the MIC50 worked out at 64 µg/mL (≈ 146 µM); the MIC90 (as a rule, an inhibitory concentration at the 90% level, which refers to growth in some studies and to a panel of isolates in others) came to 121 µg/mL (≈ 276 µM). Further, the half-inhibitory concentration (IC50) in test [3] was 5.8 µM. Also, in test [4], the MBC (usually the smallest concentration meeting the test's criterion for killing) stood at 128 µg/mL (≈ 292 µM).

On to `O=C(NCCN1CCN(c2ccc3nc(-c4ccc5nc(-c6ccc(O)cc6)[nH]c5c4)[nH]c3c2)CC1)C(F)(F)F`, for which the MIC50 in test [1] and in test [2] was greater than 128 µg/mL in each case. Moreover, the IC50 in test [3] was determined as 45.8 µM.

Take `Nc1ccc(N2CCN(c3ccc4nc(-c5ccc6nc(-c7ccc(O)cc7)[nH]c6c5)[nH]c4c3)CC2)cc1`: the MIC50 was greater than 128 µg/mL in test [1] and 128 µg/mL (≈ 255 µM) in test [2]. Besides, the IC50 in test [3] was found to be 4.7 µM.

In the case of `Oc1ccc(-c2nc3ccc(-c4nc5ccc(N6CCN(c7ncccn7)CC6)cc5[nH]4)cc3[nH]2)cc1`, the MIC50 in test [1] and in test [2] was greater than 128 µg/mL in each case. Moreover, in test [3], the half-maximal inhibitory concentration (IC50) is greater than 50 µM.

As for `N#Cc1ccccc1N1CCN(c2ccc3nc(-c4ccc5nc(-c6ccc(O)cc6)[nH]c5c4)[nH]c3c2)CC1`, the MIC50 in test [1] and in test [2] was greater than 128 µg/mL each time. Moreover, the concentration for half-maximal inhibition (IC50) in test [3] was found to be 20.4 µM.

Regarding `CCOc1ccc(-c2nc3ccc(-c4nc5ccc(N6CCN(c7ccncc7)CC6)cc5[nH]4)cc3[nH]2)cc1`, the MIC50 in test [1] and in test [2] was greater than 128 µg/mL in each case. Besides, the IC50 in test [3] was greater than 50 µM.

For the compound `COc1ccc(-c2nc3ccc(-c4nc5ccc(N6CCN(c7ccccc7)CC6)cc5[nH]4)cc3[nH]2)cc1OC`, the MIC50 in test [1] and in test [2] was greater than 128 µg/mL each time. Besides, the IC50 in test [3] worked out at 3.8 µM.

With `CCN1CCN(c2ccc3nc(-c4ccc5nc(-c6ccc(OC)c(OC)c6)[nH]c5c4)[nH]c3c2)CC1`, in test [1], the MIC50 worked out at 16 µg/mL (≈ 33.2 µM) and the MIC90 was determined as 14.8 µg/mL (≈ 30.7 µM). Further, the MBC in test [5] was determined as 32 µg/mL (≈ 66.3 µM). In addition, the IC50 in test [3] worked out at 12.3 µM. The same compound returned an MBC in test [4] of 16 µg/mL (≈ 33.2 µM).

In the case of `Oc1ccc(-c2nc3ccc(-c4nc5ccc(N6CCN(c7ccccc7)CC6)cc5[nH]4)cc3[nH]2)cc1`, the MIC50 in test [1] and in test [2] was greater than 128 µg/mL each time. The half-inhibitory concentration (IC50) in test [3] turned out to be 60.3 µM.

For `COc1ccc(-c2nc3ccc(-c4nc5ccc(N6CCN(c7ccccc7C#N)CC6)cc5[nH]4)cc3[nH]2)cc1OC`, the MIC50 in test [1] and in test [2] was greater than 128 µg/mL in each case. The IC50 in test [3] was 3.76 µM.

On to `COc1ccc(-c2nc3ccc(-c4nc5ccc(N6CCN(CCN(C)C)CC6)cc5[nH]4)cc3[nH]2)cc1OC`, for which the MIC50 in test [1] and in test [2] was 128 µg/mL (≈ 244 µM) each time. The IC50 in test [3] came to 3 µM.

Regarding `CCOc1ccc(-c2nc3ccc(-c4nc5ccc(N6CCN(CCNC(=O)C(F)(F)F)CC6)cc5[nH]4)cc3[nH]2)cc1`, the values for the MIC50 in test [1] and in test [2] were 10.4 µg/mL (≈ 18 µM) and 16 µg/mL (≈ 27.7 µM), respectively. In addition, the values for the MIC90 in test [1] and in test [2] were 20.8 µg/mL (≈ 36 µM) and 22.5 µg/mL (≈ 39 µM), respectively. The MBC in test [5] and in test [4] was 32 µg/mL (≈ 55.4 µM) in each case. Also, in test [3], the IC50 came to 50.8 µM.

Regarding `COc1ccc(-c2nc3ccc(-c4nc5ccc(N6CCN(c7ccc(N)cc7)CC6)cc5[nH]4)cc3[nH]2)cc1OC`, the MIC50 in test [1] and in test [2] was greater than 128 µg/mL throughout. Further, in test [3], the IC50 came to 20.3 µM.

Turning to `COc1ccc(-c2nc3ccc(-c4nc5ccc(N6CCN(c7ccc(F)cc7)CC6)cc5[nH]4)cc3[nH]2)cc1OC`, the MIC50 in test [1] and in test [2] was greater than 128 µg/mL in each case. Also, in test [3], the IC50 was greater than 50 µM.

Consider `Oc1ccc(-c2nc3ccc(-c4nc5ccc(N6CCN(c7ccc(F)cc7)CC6)cc5[nH]4)cc3[nH]2)cc1`, for which the MIC50 in test [1] and in test [2] was greater than 128 µg/mL in each case. Further, the IC50 in test [3] amounted to 20.3 µM.

`CN(C)CCN1CCN(c2ccc3nc(-c4ccc5nc(-c6ccc(O)cc6)[nH]c5c4)[nH]c3c2)CC1`: the MIC50 in test [1] is greater than 128 µg/mL; in test [2] it was 64 µg/mL (≈ 133 µM). The IC50 in test [3] was 8 µM.
